Results pooled from the literature.
Protocols differ between the studies behind these lines.
Organism: Escherichia coli
Observed: microbial growth

| SMILES | test | system | conditions | MIC |
| --- | --- | --- | --- | --- |
| C[C@@H](O)[C@H]1C(=O)N2C(C(=O)O)=C(SCCN=CN)C[C@H]12 | broth dilution | KCTC1682 | 16 h | 0.5 µM |
| N=C(N)c1cccc(OCc2ccc(COc3cccc(C(=N)N)c3)cc2)c1 | broth dilution | BW25113 | – | > 200 µg/mL |
| COc1c(C)c(OC(C)=O)c(C)c(O)c1C(=O)/C=C/c1ccccc1 | broth dilution | ATCC25922 | – | 5000 µg/mL |
| O=[N+]([O-])c1ccc(-c2nc3cc(Cl)ccc3[nH]2)o1 | broth dilution | ATTC25922 | – | 8 µg/mL |
| CC(C)Oc1c(NC(=O)c2ccc(NC(=O)[C@H](CC(N)=O)NC(=O)c3ccc(NC(=O)c4ccc(NC(=O)c5ccc([N+](=O)[O-])cc5)cc4)cc3)cc2)ccc(C(=O)Nc2ccc(C(=O)O)cc2)c1O | – | DSM1116 | – | 0.5 µg/mL |
| O=C(CCCCCCCCCC[P+](c1ccccc1)(c1ccccc1)c1ccccc1)Nc1cc(O)c(O)c(O)c1.[Br-] | broth dilution | ATCC25922 | 18 h | > 32 µg/mL |
| CC(C)Oc1c(NC(=O)c2ccc(NC(=O)[C@H](CC(N)=O)NC(=O)c3ccc(NC(=O)c4ccc5c(c4)COC5=O)cc3)cc2)ccc(C(=O)Nc2ccc(C(=O)O)cc2)c1O | – | DSM1116 | – | ≤ 0.03 µg/mL |
| CCCCCCC/C=C/C(=O)N1C(=O)/C(=C(\O)c2ccncc2)C(=O)C1CC(C)C (stereo not drawn) | – | K12, K12 | – | > 200 µg/mL |
| CC1=NN(CNc2c(O)c(S(=O)(=O)O)cc3ccccc23)C(=O)C1=NNn1c(-c2ccccc2)nc2ccccc2c1=O | broth dilution | – | 24 h | 41.8 µM |
| NC1CCCCc2c1[nH]c1ccc(Cl)c(Cl)c21 (stereo not drawn) | broth dilution | ATCC25922 | – | 16 µg/mL |
| CC(C)Oc1c(NC(=O)c2ccc(NC(=O)[C@H](CC(N)=O)NC(=O)c3ccc(NC(=O)c4ccc([N+](=O)[O-])c5cccnc45)cc3)cc2)ccc(C(=O)Nc2ccc(C(=O)O)cc2)c1O | – | DSM1116 | – | 0.25 µg/mL |
| CO[C@H]1O[C@H](COC(c2ccccc2)(c2ccccc2)c2ccccc2)[C@@H](OC(=O)c2ccc(C(C)(C)C)cc2)[C@H](OC(=O)c2ccc(C(C)(C)C)cc2)[C@H]1OC(=O)c1ccc(C(C)(C)C)cc1 | broth dilution | – | – | 1 µg/mL |
| N=C(N)c1ccc(OCCCCCOc2ccc(C(=N)N)cc2)cc1 | broth dilution | W3110 | – | > 200 µg/mL |
| CNC(C)C1CCC(N)C(OC2C(N)CC(N)C(OC3OCC(C)(O)C(NC)C3O)C2O)O1 (stereo not drawn) | broth dilution | ATCC25922 | – | 0.5 µg/mL |
| N=C(N)c1cccc(OCc2ccccc2COc2cccc(C(=N)N)c2)c1 | broth dilution | BW25113 | – | > 200 µg/mL |
| COc1cccc(NCc2ccc(Oc3ccccn3)cc2)c1 | – | – | – | > 50 µg/mL |
| CC(=O)Nc1ncc([N+](=O)[O-])s1 | – | – | – | < 50 µM |
| N=C(N)c1ccc(OCc2cc(COc3ccc(C(=N)N)cc3)cc(-c3ccccc3)c2)cc1 | – | BW25113 | – | ≥ 100 µg/mL |
| O=C1NN=C(N=Cc2ccc(O)c(O)c2)C1=NNn1c(-c2ccccc2)nc2ccccc2c1=O | broth dilution | – | 24 h | 53.5 µM |
| CCCC(=O)Oc1c(C)c(O)c(C(=O)/C=C/c2ccccc2)c(OC)c1C | broth dilution | ATCC25922 | – | 5000 µg/mL |
| COc1cccc(-c2nc3ccccc3n2Cc2ccccc2)c1 | broth dilution | ATCC25922 | – | 128 µg/mL |
| CCCCCCC#Cc1cncc(-c2nnc(SCc3ccc(Cl)cc3)n2C2CC2)c1 | – | – | – | ≥ 20 µg/mL |
| CN[C@H](CC(C)C)C(=O)N[C@H]1C(=O)N[C@@H](CC(N)=O)C(=O)N[C@H]2C(=O)N[C@H]3C(=O)N[C@H](C(=O)N[C@H](C(=O)O)c4cc(O)cc(O)c4-c4cc3ccc4O)[C@H](O)c3ccc(c(Cl)c3)Oc3cc2cc(c3O[C@@H]2O[C@H](CO)[C@@H](O)[C@H](O)[C@H]2O[C@H]2C[C@](C)(N)[C@H](O)[C@H](C)O2)Oc2ccc(cc2Cl)[C@H]1O | broth dilution | ATCC25922 | 18 h | > 32 µg/mL |
| CNC(C)C1CCC(N)C(OC2C(N)CC(N)C(OC3OCC(C)(O)C(NC)C3O)C2O)O1 (stereo not drawn) | broth dilution | K12, K12 | pH 7 | 0.25 µg/mL |
| Clc1cccc(NCc2ccc(Oc3ccccn3)cc2)c1 | – | – | – | > 25 µg/mL |
| COc1cc(C(=O)Nc2ccc(C(=O)N[C@@H](CC(N)=O)C(=O)Nc3ccc(C(=O)Nc4ccc(C(=O)Nc5ccc(C(=O)O)cc5)c(O)c4OC(C)C)cc3)cc2)ccc1C#N | – | DSM1116 | – | < 0.03 µg/mL |
| N=C(N)c1ccc(OCCCCCCCCOc2ccc(C(=N)N)cc2)cc1 | broth dilution | BW25113 | – | > 25 µg/mL |

| SMILES | test | system | conditions | MIC |
| --- | --- | --- | --- | --- |
| CCCCCCC/C=C/C(=O)N1C(=O)/C(=C(\O)C2CCNCC2)C(=O)C1CC(C)C (stereo not drawn) | – | K12, K12 | – | 25 µg/mL |
| CC1=NN(CNc2ccccc2[N+](=O)[O-])C(=O)C1=NNn1c(-c2ccccc2)nc2ccccc2c1=O | broth dilution | – | 24 h | 50.4 µM |
| Cc1ccc2nc(-c3cccc(O)c3)[nH]c2c1 | broth dilution | ATCC25922 | – | 64 µg/mL |
| N=C(N)c1ccc(OCc2cccc(COc3ccc(C(=N)N)cc3)c2)cc1 | broth dilution | BW25113 | – | > 200 µg/mL |
| COc1cccc(-c2nc3ccc(C)cc3[nH]2)c1 | broth dilution | ATCC25922 | – | 128 µg/mL |
| CC(=O)Nc1ccc(C(=O)Nc2ccc(C(=O)N[C@@H](CC(N)=O)C(=O)Nc3ccc(C(=O)Nc4ccc(C(=O)Nc5ccc(C(=O)O)cc5)c(O)c4OC(C)C)cc3)cc2)cc1 | – | DSM1116 | – | 16 µg/mL |
| C=CCn1c(-c2ccc([N+](=O)[O-])cc2)nc2ccc(C)cc21 | broth dilution | ATCC25922 | – | 64 µg/mL |
| Cc1ccc(C)n1-c1ccc(-c2n[nH]c(=S)[nH]2)cc1 | broth dilution | ATCC10536 | 18 h | 8 µg/mL |
| Cc1ccc2nc(-c3ccc(F)cc3)n(Cc3ccccc3)c2c1 | broth dilution | ATCC25922 | – | 128 µg/mL |
| N=C(N)c1ccc(OCc2ccc(COc3ccc(C(=N)N)cc3)cc2)cc1 | – | BW25113 | – | ≥ 200 µg/mL |
| CCCCCCCC(=O)Oc1c(C)c(O)c(C(=O)/C=C/c2ccccc2)c(OC)c1C | broth dilution | ATCC25922 | – | 5000 µg/mL |
| Cc1c(CN(C)C(=O)/C=C/c2cnc3c(c2)CC(NC(=O)OC(C)(C)C)C(=O)N3)oc2ccccc12 (stereo not drawn) | broth dilution | MG1655 | clinical isolate | > 32 µg/mL |
| CCCCCCC/C=C/C(=O)N1C(=O)/C(=C(\O)CCCC)C(=O)C1CC(C)C (stereo not drawn) | – | K12, K12 | – | > 200 µg/mL |
| N=C(N)c1ccc(OCCC(CCOc2ccc(C(=N)N)cc2)c2ccccc2)cc1 (stereo not drawn) | broth dilution | W3110 | – | 200 µg/mL |
| COc1cccc(-c2nc3ccccc3[nH]2)c1 | broth dilution | ATCC25922 | – | 256 µg/mL |
| Cc1ccc(C)n1-c1ccc(-c2nnc(-c3cccc([N+](=O)[O-])c3)[nH]2)cc1 | broth dilution | ATCC10536 | 18 h | 250 µg/mL |
| CNc1cccc2cc(C(=O)NCCc3cccc(C(=O)O)c3)c(=O)[nH]c12 | broth dilution | ATCC25922 | – | > 64 µg/mL |
| CC(C)Oc1c(NC(=O)c2ccc(NC(=O)[C@H](CC(N)=O)NC(=O)c3ccc(NC(=O)c4ccc(C#N)cc4)cc3)cc2)ccc(C(=O)Nc2cccc(C(=O)O)c2)c1O | – | DSM1116 | – | 0.5 µg/mL |
| O=C(O)c1cn(C2CC2)c2cc(N3CCNCC3)c(F)cc2c1=O | broth dilution | ATCC25922 | – | 16 µg/mL |
| CCCCCCC#Cc1cncc(-c2nnc(SCc3ccc([N+](=O)[O-])o3)n2C2CC2)c1 | – | – | – | ≥ 20 µg/mL |
| Cc1cccc(NCc2ccc(Oc3ccccn3)cc2)c1 | – | – | – | > 50 µg/mL |
| COc1cc(Cc2cnc(N)nc2N)cc(OC)c1OC | broth dilution | – | 24 h | > 32 µg/mL |
| CC(C)Oc1c(NC(=O)c2ccc(NC(=O)[C@H](CC(N)=O)NC(=O)c3ccc(NC(=O)c4ccc(NC(N)=O)cc4)cc3)cc2)ccc(C(=O)Nc2ccc(C(=O)O)cc2)c1O | – | DSM1116 | – | 0.5 µg/mL |
| CCn1cc(C(=O)O)c(=O)c2cc(F)c(N3CCNCC3)cc21 | broth dilution | ATCC10536 | 18 h | ≤ 1 µg/mL |
| CC(C)Oc1c(NC(=O)c2ccc(NC(=O)[C@H](CC(N)=O)NC(=O)c3ccc(NC(=O)c4ccc([N+](=O)[O-])cc4)cc3)cc2)ccc(C(=O)Nc2ccc(C(=O)O)c(F)c2)c1O | – | DSM1116 | – | 1 µg/mL |
| Cc1ccc2nc(-c3c4ccccc4cc4ccccc34)[nH]c2c1 | broth dilution | ATCC25922 | – | 128 µg/mL |
| O=[N+]([O-])c1ccc(O)c2ncccc12 | broth dilution | ATCC35218 | – | 4 µg/mL |
